Data on 1 compound can be found in publication PMC11047177 (ESMO Open, 2024).

Entries after “also recorded” stand apart in the source; their conditions may differ.

Data set [1] deals with non-small-cell lung cancer (NSCLC) cells. The note with it: in vitro; cited from earlier work.
Data set [2] in a line: Plasma PF-06939999 pharmacokinetics, noncompartmental. The class given is in vivo, human. Summed up:
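Test compound given orally on an empty stomach. Part 1 had intensive plasma sampling on cycle 1 day 1 and day 15; part 2 had sparse sampling. Plasma was assayed by a validated method with LLOQ 0.250 ng/ml; values below LLOQ were set to zero for summaries. Noncompartmental analysis was done within a dosing interval. Rac was based on AUCτ. Parameters were summarised by dose, cycle and day as geometric means.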

Data set [3] concerns selected locally advanced or metastatic solid tumors. The data set can be described thus: Tumor response by RECIST v1.1. The following applies: for Duration of response (DoR): part 1. The data set is classed as in vivo, human.
The test system of data set [4] is SW1990 and A427 xenograft. The data set can be described thus: Preclinical mouse xenograft models. The data set is classed as in vivo. The note with it: corresponding to a 70% (or greater) inhibition of plasma SDMA; data not shown.
In data set [5] the target is PRMT5 (Homo sapiens, UniProt O14744). The data set can be described thus: Plasma SDMA pharmacodynamics by LC/MS. The class given is in vivo. Summed up:
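Plasma SDMA, a catabolic product of PRMT5 activity, was measured by LC/MS during oral test-compound dosing. Part 1 samples: pre-dose, 2 and 6 h on C1D1; 12 h C1D1 or pre-dose C1D2; pre-dose C1D8; pre-dose, 2 and 6 h on C1D15; pre-dose C1D22, C2D1 and C3D1. Part 2 samples: pre-dose C1D1, C1D8, C1D15, C1D22, C2D1, C3D1 and end of treatment.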

Sequence of PRMT5 (O14744 whole entry): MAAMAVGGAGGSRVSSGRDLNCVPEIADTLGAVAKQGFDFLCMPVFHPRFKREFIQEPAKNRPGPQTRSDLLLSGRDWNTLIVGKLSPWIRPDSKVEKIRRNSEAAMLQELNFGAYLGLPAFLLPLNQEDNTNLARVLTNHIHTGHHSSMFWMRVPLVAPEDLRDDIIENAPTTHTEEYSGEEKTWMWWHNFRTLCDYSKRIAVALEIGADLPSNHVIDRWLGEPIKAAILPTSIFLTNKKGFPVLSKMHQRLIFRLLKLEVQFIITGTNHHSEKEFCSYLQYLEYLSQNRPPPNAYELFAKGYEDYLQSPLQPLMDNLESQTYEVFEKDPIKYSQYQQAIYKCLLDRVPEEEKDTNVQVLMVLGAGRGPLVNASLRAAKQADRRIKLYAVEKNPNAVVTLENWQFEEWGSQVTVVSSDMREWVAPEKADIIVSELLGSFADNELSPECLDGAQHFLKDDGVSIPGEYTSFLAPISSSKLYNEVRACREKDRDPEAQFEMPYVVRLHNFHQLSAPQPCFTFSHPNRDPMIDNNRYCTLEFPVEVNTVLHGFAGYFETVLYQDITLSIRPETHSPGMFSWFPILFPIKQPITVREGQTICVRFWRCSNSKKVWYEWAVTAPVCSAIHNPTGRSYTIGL
Sequence of PRMT5 (Q9BQA1 whole entry partner): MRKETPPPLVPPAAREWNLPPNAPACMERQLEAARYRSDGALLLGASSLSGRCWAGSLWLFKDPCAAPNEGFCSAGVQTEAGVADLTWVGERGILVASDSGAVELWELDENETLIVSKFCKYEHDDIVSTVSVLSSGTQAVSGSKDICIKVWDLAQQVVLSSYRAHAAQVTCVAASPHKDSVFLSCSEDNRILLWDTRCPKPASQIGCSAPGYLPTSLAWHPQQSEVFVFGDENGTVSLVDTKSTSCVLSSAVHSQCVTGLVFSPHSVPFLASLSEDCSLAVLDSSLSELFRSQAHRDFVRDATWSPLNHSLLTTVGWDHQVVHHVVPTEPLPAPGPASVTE

On to `Cc1ncnc2c1ccn2[C@@H]1C[C@H](Oc2cc(C(F)F)c(F)c3c2CNCC3)[C@@H](O)[C@H]1O` [PF-06939999], for which the Anti-proliferative activity result in data set [1] is reported as “demonstrated anti-proliferative activity”. Further, the “Dose dependence of exposure (AUCτ and Cmax)” value in data set [2] (0.5 mg q.d. to 6 mg b.i.d.) is listed as “exposure increased with dose; also recorded: increased in a dose-dependent manner”. In addition, in data set [2] (RP2D, 6 mg q.d.), the “Variability of AUCτ” value was 38%. The “Variability of Cmax” value in data set [2] (RP2D, 6 mg q.d.) is on record as 26%. In data set [2] (b.i.d. and q.d. regimens), the “Time to steady-state PK” value is ≤ 15 days. In addition, the Effective half-life in data set [2] (indicated by Rac after b.i.d. dosing) was > 24 h. In data set [3] (part 1 + part 2, 3/54 patients), the Objective response rate was 6%. Moreover, in data set [3] (part 1 + part 2, 19 patients, response-assessable population (44 patients)), the Stable disease is reported as 43.2%. In addition, the “Confirmed PRs” value in data set [3] (part 1, 28 patients treated, two patients (HNSCC 2 mg b.i.d., NSCLC 4 mg b.i.d.)) is on record as 7%. Moreover, the “Duration of response (DoR)” value in data set [3] (confirmed responder with HNSCC, 2 mg b.i.d.) was determined as 4 months; in data set [3] (confirmed responder with NSCLC, 4 mg b.i.d.), 5 months. Moreover, the Progressive disease in data set [3] (part 2, 26 patients, 6 mg q.d., 8 patients) was 31%. Besides, the Disease control in data set [3] (part 2, 26 patients, 6 mg q.d., 11 patients) worked out at 42%. Besides, the “Confirmed PR” value in data set [3] (part 2, 26 patients, 6 mg q.d., one patient with NSCLC) stood at 4%. Besides, the Tumor growth inhibition in data set [4] is given as ~100%. The “Plasma SDMA inhibition” value was ~60% in data set [5] (14-28 days post-dose, 0.5 mg q.d. or b.i.d.) and “around 80%” in data set [5] (RP2D, 6 mg q.d.).
